# Experimental data of several laboratories.
# Compare with care: the assays were run in different laboratories.
# Target: Tyrosine-protein kinase Fgr (FGR, Homo sapiens, UniProt P09769)
Structure (SMILES),read-out,method,tested at,remaining binding
C[C@@H]1CCN(c2nccc(-c3cnn4ncccc34)n2)C1,binding,,1 µM,100%
CNCc1ccccc1-c1csc([C@@H](C)Nc2nc(C)nc3cc(OC)c(OC)cc23)c1,cell-free assay,competition with immobilised ligand,1 µM,100%
O=C(NCCCN1CCOCC1)c1ccc(Nc2ncc(Cl)c(-c3ccc(Cl)s3)n2)cc1,cell-free assay,competition with immobilised ligand,1 µM,91%
COc1ccnn2ncc(-c3ccnc(N(C)C)n3)c12,binding,,1 µM,76%
C[C@@H](c1ccc(-n2cnc3c(N)ncnc32)cc1)N1CCc2nn(C)c(Cc3ccccc3)c2C1=O,binding,competition with immobilised ligand,0.1 µM,81%
N[C@@H]1CCN(c2nccc(-c3cnn4ncccc34)n2)C1,binding,,1 µM,100%
CN(C)CC#Cc1ccc(OCCCc2sc(N3CCc4cccc(C(=O)Nc5nc6ccccc6s5)c4C3)nc2C(=O)O)c(F)c1,cell-free assay,competition with immobilised ligand,1 µM,100%
COc1cnc(Nc2cccc(S(N)(=O)=O)c2)nc1N1CCN(c2ccccc2)CC1,binding,competition with immobilised ligand,1 µM,95%
CN([C@@H]1CCc2c(CC(=O)O)c3ccccc3n2C1)S(=O)(=O)c1ccc(F)cc1,cell-free assay,competition with immobilised ligand,1 µM,93%
Cc1cnn2ncc(-c3ccnc(N(C)C)n3)c2c1,binding,,1 µM,100%
O=C(NCC1CCOCC1)c1n[nH]cc1NC(=O)c1c(F)cccc1F,binding,competition with immobilised ligand,1 µM,100%
CC1CCCN1c1nccc(-c2cnn3ncccc23)n1 (centres unmarked),binding,,1 µM,98%
Cc1noc([C@H]2C[C@@H](c3ccc(C(F)(F)F)cc3)CN(C(=O)N3CCS(=O)(=O)C3)C2)n1,cell-free assay,competition with immobilised ligand,1 µM,100%
O=C(NCCCN1CCOCC1)c1ccc(Nc2nccc(-c3cc4ccccc4s3)n2)cc1,cell-free assay,competition with immobilised ligand,1 µM,79%
Cc1nccc(COC(=O)N2C[C@@H]3[C@@H](CNC(=O)c4ccc5[nH]nnc5c4)[C@@H]3C2)n1,cell-free assay,competition with immobilised ligand,1 µM,100%
c1cnn2ncc(-c3ccnc(N4CCC45COC5)n3)c2c1,binding,,1 µM,100%
c1cncc(-c2cccc(Nc3nccc(NC4CCCCC4)n3)c2)c1,binding,competition with immobilised ligand,10 µM,14%
COc1ncc2cc3ccccc3nc2c1C#N,cell-free assay,competition with immobilised ligand,5 µM,100%
Cc1cnc(Nc2ccc(C(=O)N3CCC(N4CCCC4)CC3)cc2)nc1-c1cc2ccccc2s1,cell-free assay,competition with immobilised ligand,1 µM,53%
COCCOc1nc(-c2ccc(Cl)nc2)nc2c1CN(C(=O)c1ncn3ccccc13)CC2,cell-free assay,competition with immobilised ligand,0.1 µM,100%
